For test [1], the species on record is Oryctolagus cuniculus. The test can be described thus: In vitro contraction of rabbit aorta strips. Type of test: functional, organism-based. In outline:
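Rabbit aortic strips first contracted with 110 mM KCl to check viability and set maximal force. After washout and full relaxation, strips were equilibrated in 10 mM KCl, then given cumulative concentrations of test compound. EC50 is the concentration giving 50% of the prior 110 mM KCl maximal force.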

Test [2] is filed under the species Oryctolagus cuniculus. Briefly: In vitro inhibition of potassium-induced contractions in rabbit aorta strips. The class given is functional, organism-based. Summed up:
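Rabbit aortic strips contracted with 110 mM KCl (equimolar replacement of NaCl), then exposed to cumulative concentrations of test compound.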

One may read the EC50 as the concentration needed to bring the measured effect to its halfway point. Usually IC50 stands for the concentration that inhibits the measured activity by half. Read a low IC50 as higher potency.

`CSC1=NC(c2ccccc2SC)C2=C(O)OCC2=N1` (stereo not given) showed an EC50 in test [1] (Oryctolagus cuniculus, Aorta) above 30 µM. Moreover, in test [2] (Oryctolagus cuniculus, Aorta), the IC50 was above 30 µM. Turning to `CSC1=NC(c2cccc([N+](=O)[O-])c2SC)C2=C(O)OCC2=N1` (stereo not given), the EC50 in test [1] (Oryctolagus cuniculus, Aorta) is above 30 µM. In test [2] (Oryctolagus cuniculus, Aorta), this molecule came in with an IC50 above 30 µM.

Consider `COC(=O)C1=C(C)N=C(SC)N[C@@H]1c1ccccc1SC`, for which the EC50 in test [1] (Oryctolagus cuniculus, Aorta) was above 30 µM. Besides, the IC50 in test [2] (Oryctolagus cuniculus, Aorta) turned out to be 2.27 µM.

The molecule `COC(=O)C1=C(C)N=C(SC)NC1c1cc([N+](=O)[O-])ccc1SC` (stereo not given) returned an EC50 in test [1] (Oryctolagus cuniculus, Aorta) above 30 µM. In test [2] (Oryctolagus cuniculus, Aorta), the IC50 was found to be 20 µM.

The molecule `CSC1=NC2/C(=C(/O)OCCCCCSc3c2cccc3[N+](=O)[O-])C(C)=N1` (stereo not given) registered an EC50 in test [1] (Oryctolagus cuniculus, Aorta) above 30 µM. For the same molecule, 0.036 µM corresponded to half-maximal inhibition in test [2] (Oryctolagus cuniculus, Aorta) (IC50). `CSC1=NC(c2cccc([N+](=O)[O-])c2)C2=C(O)OCC2=N1` (stereo not given) gave an EC50 in test [1] (Oryctolagus cuniculus, Aorta) above 30 µM. The same molecule had an IC50 in test [2] (Oryctolagus cuniculus, Aorta) above 30 µM. `CSC1=NC(c2cc([N+](=O)[O-])ccc2SC)C2=C(O)OCC2=N1` (stereo not given): the EC50 in test [1] (Oryctolagus cuniculus, Aorta) is above 30 µM. Further, the IC50 in test [2] (Oryctolagus cuniculus, Aorta) was above 30 µM. For `CSC1=NC2/C(=C(/O)OCCCCCSc3ccc([N+](=O)[O-])cc32)C(C)=N1` (stereo not given), a half-maximal effect in test [1] (Oryctolagus cuniculus, Aorta) (EC50) was put at 2.9 µM. Moreover, the IC50 in test [2] (Oryctolagus cuniculus, Aorta) came out at 26 µM.

As for `COC(=O)C1=C(C)N=C(SC)NC1c1ccccc1SC` (stereo not given), the EC50 in test [1] (Oryctolagus cuniculus, Aorta) was above 30 µM. Also, the IC50 in test [2] (Oryctolagus cuniculus, Aorta) came to 20.6 µM. In turn, `COC(=O)C1=C(C)N=C(SC)NC1c1cccc([N+](=O)[O-])c1SC` (stereo not given) had an EC50 in test [1] (Oryctolagus cuniculus, Aorta) above 30 µM. In test [1] (Oryctolagus cuniculus, Aorta), `COC(=O)C1=C(C)N=C(SC)NC1c1cccc([N+](=O)[O-])c1` (stereo not given) displayed an EC50 above 30 µM. This molecule returned an IC50 in test [2] (Oryctolagus cuniculus, Aorta) of 2.5 µM.

For the molecule `CO/C(O)=C1\C(C)=NC(C)=C([N+](=O)[O-])[C@H]1c1ccccc1C(F)(F)F`, the EC50 in test [1] (Oryctolagus cuniculus, Aorta) is 0.046 µM. This molecule registered an IC50 in test [2] (Oryctolagus cuniculus, Aorta) of 17.1 µM. Consider `COC(=O)C1=C(C)N=C(SC)N[C@H]1c1ccccc1SC`, for which a half-maximal effect in test [1] (Oryctolagus cuniculus, Aorta) (EC50) was put at 3.55 µM. The molecule also yielded an IC50 in test [2] (Oryctolagus cuniculus, Aorta) above 30 µM. Consider `CCCCSc1ccccc1C1N=C(SC)NC2=C1C(=O)OC2` (stereo not given), for which the EC50 in test [1] (Oryctolagus cuniculus, Aorta) was determined as 17.3 µM. In addition, the IC50 in test [2] (Oryctolagus cuniculus, Aorta) is above 30 µM. In test [1], `CSC1=NC2/C(=C(/O)OCCCCCSc3ccccc32)C(C)=N1` (stereo in doubt; 15b) yielded an EC50 of 0.82 µM. This molecule also showed an IC50 in test [2] of 3.9 µM. The like results for `CSC1=NC2/C(=C(/O)OCCCCCSc3ccccc32)C(C)=N1` (stereo in doubt; 15b-A) were, in that order, above 30 µM and 0.1 µM. `CSC1=NC2/C(=C(/O)OCCCCCSc3ccccc32)C(C)=N1` (stereo in doubt; 15b-B) returned an EC50 in test [1] of 0.59 µM. In test [2], this molecule showed an IC50 above 30 µM. Regarding `COC(=O)C1=C(C)NC(C)=C(C(=O)OC)C1c1ccccc1[N+](=O)[O-]` [NIFEDIPINE], the EC50 in test [1] (Oryctolagus cuniculus, Aorta) was above 30 µM. In test [2] (Oryctolagus cuniculus, Aorta), this molecule showed an IC50 of 0.019 µM.

For the origin of these results see ChEMBL document CHEMBL1128711, “Calcium entry blockers and activators: conformational and structural determinants of dihydropyrimidine calcium channel modulators” (J Med Chem, 1995).
